Test results reported in ChEMBL document CHEMBL1150626, “Interiotherins C and D, two new lignans from Kadsura interior and antitumor-promoting effects of related neolignans on Epstein-Barr virus activation” (J Nat Prod, 2002).

Experiments:
Type in all cases: cell-based
Raji [1] = test: Inhibition of TPA-induced EBV-early antigen activation in human Raji cells assessed as EA activation at 1000 mol ratio relative to TPA; set-up: scale not given: the % may be the effect or the level left; conditions: human gammaherpesvirus 4
Raji [2] = test: Inhibition of TPA-induced EBV-early antigen activation in human Raji cells assessed as EA activation at 500 mol ratio relative to TPA; set-up: scale not given: the % may be the effect or the level left; conditions: human gammaherpesvirus 4
Raji [3] = test: Inhibition of TPA-induced EBV-early antigen activation in human Raji cells assessed as EA activation at 100 mol ratio relative to TPA; set-up: scale not given: the % may be the effect or the level left; conditions: human gammaherpesvirus 4
Raji [4] = test: Inhibition of TPA-induced EBV-early antigen activation in human Raji cells assessed as EA activation at 10 mol ratio relative to TPA; set-up: scale not given: the % may be the effect or the level left; conditions: human gammaherpesvirus 4
Raji [5] = test: Cytotoxicity against human Raji cells at 1000 mol ratio by trypan blue staining method
Method in brief: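 Viability was assessed by trypan blue staining in Raji cells treated as in the EBV-EA assay: 48 h at 37 °C with n-butyric acid 4 mM, TPA and test compound in DMSO. Results are expressed as percent viable cells.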

Structure (SMILES)	Activity (Raji [1]) [%]	Activity (Raji [2]) [%]	Activity (Raji [3]) [%]	Activity (Raji [4]) [%]	Activity (Raji [5]) [%]
COc1c2c(cc3c1-c1c(cc4c(c1OC)OCO4)C[C@H](C)[C@H](C)C3)OCO2 [SCHISANDRIN C]	2.6	50.7	73.6	92.1	70
COc1cc2c(c(OC)c1OC)-c1c(cc3c(c1OC)OCO3)C[C@H](C)[C@@](C)(O)C2 [GOMISIN A]	–	–	–	–	70
C/C=C(/C)C(=O)O[C@H]1c2cc(OC)c(OC)c(OC)c2-c2c(cc3c(c2OC)OCO3)[C@H](OC(C)=O)[C@H](C)[C@@H]1C [INTERIOTHERIN C]	16	59	78.9	100	60
COc1cc2c(c(OC)c1OC)-c1c(cc3c(c1OC)OCO3)C[C@H](C)[C@](C)(O)C2	7.1	52.5	78.3	96.6	–
COc1cc2c(c(OC)c1OC)-c1c(cc3c(c1OC)OCO3)C[C@H](C)[C@](C)(O)[C@H]2OC(=O)c1ccccc1 [GOMISIN C]	19.7	60.2	87.4	100	60
C/C=C(/C)C(=O)O[C@H]1c2cc3c(c(OC)c2-c2c(cc4c(c2OC)OCO4)C[C@H](C)[C@]1(C)O)OCO3 [INTERIOTHERIN B]	11.6	57.2	80.3	100	60
COc1cc2c(c(OC)c1OC)-c1c(cc3c(c1OC)OCO3)[C@H](OC(C)=O)[C@H](C)[C@H](C)C2 [KADSURIN]	15	58.3	79.9	100	60
C/C=C(/C)C(=O)O[C@H]1c2cc3c(c(OC)c2-c2c(cc4c(c2OC)OCO4)C[C@H](C)[C@@H]1C)OCO3 [ANGELOYLGOMISIN R]	10.6	55.6	79	100	60
C/C=C(/C)C(=O)O[C@H]1c2cc3c(c4c2[C@@]2(CO4)C(=O)C(OC)=C(OC)C=C2C[C@@H](C)[C@H]1C)OCO3 [HETEROCLITIN D]	9.4	54.7	76.2	100	70
C/C=C(/C)C(=O)O[C@H]1c2cc3c(c4c2[C@]2(CO4)C(=CC(=O)C(OC)=C2OC)C[C@@H](C)[C@H]1C)OCO3 [INTERIORIN]	13.5	52	77.4	100	60
C/C=C(/C)C(=O)O[C@H]1c2cc3c(c4c2C(C(=O)C(=O)OC)(CO4)/C(=C/C(=O)OC)C[C@@H](C)[C@H]1C)OCO3 (stereo not given in full) [HETEROCLITIN F]	16.5	58.9	82.4	100	60
COc1c2c(cc3c1-c1c(cc4c(c1OC)OCO4)[C@H](OC(=O)c1ccccc1)[C@@H](C)[C@@H](C)C3)OCO2 [INTERIOTHERIN A]	18.3	60.1	85.7	100	60
COc1cc2c(c(OC)c1OC)-c1c(cc3c(c1OC)OCO3)[C@@H]1O[C@H]2[C@@H](C)[C@H]1C [NEOKADSURANIN]	4.7	51.6	72.9	92.6	70
COc1cc2c(c(OC)c1OC)-c1c(cc3c(c1OC)OCO3)[C@H](OC(=O)c1ccccc1)[C@@](C)(O)[C@@H](C)C2 [GOMISIN G]	18.9	59.2	81.4	100	60
C/C=C(/C)C(=O)O[C@H]1c2cc3c(c4c2[C@@]2(CO4)C(=O)C(=O)C(OC)=C/C2=C/[C@@H](C)[C@H]1C)OCO3 [INTERIOTHERIN D]	11.5	55.8	75	94.8	60
